Screening data as filed in PubChem BioAssay.
An excerpt weighted towards active compounds, which were near 4% of everything screened.
WT yeast gro inh – growth inhibition of WT yeast, mitochondrial fusion screen. mitochondrial fusion phenotypic screen, WT strain. inhibition, % at 10 µM. actives 2.1% (n = 190,000); in the data active = inhibition above about 58%; tested in S. cerevisiae
MT stabilize HCS – microtubule stabilization, imaging screen; % tubulin-high responders, % at 10 µM; HeLa tubulin immunostaining HCS, 24 h; share of cells brighter than vehicle mean+2SD; actives 0.83% (n = 200,000);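 active = plate Z-score above 3 for both tubulin-high and condensed-nucleus cell shares, with cell loss under 80%, at 10 µM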;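 also: anti alpha tubulin signal scored within the nucleus-defined area of each cell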
bCat nuc transl – modulators of beta-catenin nuclear translocation; AID 1665; nuclear translocation activity, % at 5 µM; HeLa beta-catenin nuclear translocation, immunofluorescence imaging; actives 0.3% (n = 190,000);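 active = nuclear translocation activity above 50% at 5 µM, with a well cell count of 50 or more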;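 also: per-cell ratio of nuclear to cytoplasmic median beta-catenin stain intensity; plate controls were DMSO negative control for no effect and GSK-3 inhibitor IX positive control for full effect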
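Read-out: Nuclear/cytoplasmic beta-catenin signal ratio, % activation | Assay system: Human HeLa cell line | Times: 24 h compound exposure at 37°C, 5% CO2 | Signal: Fluorescence imaging of beta-catenin antibody stain plus DAPI | Dosing: 5 µM primary, 0.02–20 µM confirmation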
KCC2 mod – KCC2 (human) Cl- transport modulation; Q9H2X9; KCC2 cells, thallium flux FluoZin-2 fluorescence; B-score of Tl+ flux slope (higher = more flux/activation; lower = inhibition) at 10 µM; actives 2.2% (n = 190,000); AID 1456;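 active = thallium flux slope and its plate-corrected score both differing from the plate sample mean at a set confidence after two filtering rounds, in either direction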;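 also: slope of fluorescence scaled to starting intensity during 10 to 20 s after thallium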
Target sequence (Q9H2X9 whole entry, looked up): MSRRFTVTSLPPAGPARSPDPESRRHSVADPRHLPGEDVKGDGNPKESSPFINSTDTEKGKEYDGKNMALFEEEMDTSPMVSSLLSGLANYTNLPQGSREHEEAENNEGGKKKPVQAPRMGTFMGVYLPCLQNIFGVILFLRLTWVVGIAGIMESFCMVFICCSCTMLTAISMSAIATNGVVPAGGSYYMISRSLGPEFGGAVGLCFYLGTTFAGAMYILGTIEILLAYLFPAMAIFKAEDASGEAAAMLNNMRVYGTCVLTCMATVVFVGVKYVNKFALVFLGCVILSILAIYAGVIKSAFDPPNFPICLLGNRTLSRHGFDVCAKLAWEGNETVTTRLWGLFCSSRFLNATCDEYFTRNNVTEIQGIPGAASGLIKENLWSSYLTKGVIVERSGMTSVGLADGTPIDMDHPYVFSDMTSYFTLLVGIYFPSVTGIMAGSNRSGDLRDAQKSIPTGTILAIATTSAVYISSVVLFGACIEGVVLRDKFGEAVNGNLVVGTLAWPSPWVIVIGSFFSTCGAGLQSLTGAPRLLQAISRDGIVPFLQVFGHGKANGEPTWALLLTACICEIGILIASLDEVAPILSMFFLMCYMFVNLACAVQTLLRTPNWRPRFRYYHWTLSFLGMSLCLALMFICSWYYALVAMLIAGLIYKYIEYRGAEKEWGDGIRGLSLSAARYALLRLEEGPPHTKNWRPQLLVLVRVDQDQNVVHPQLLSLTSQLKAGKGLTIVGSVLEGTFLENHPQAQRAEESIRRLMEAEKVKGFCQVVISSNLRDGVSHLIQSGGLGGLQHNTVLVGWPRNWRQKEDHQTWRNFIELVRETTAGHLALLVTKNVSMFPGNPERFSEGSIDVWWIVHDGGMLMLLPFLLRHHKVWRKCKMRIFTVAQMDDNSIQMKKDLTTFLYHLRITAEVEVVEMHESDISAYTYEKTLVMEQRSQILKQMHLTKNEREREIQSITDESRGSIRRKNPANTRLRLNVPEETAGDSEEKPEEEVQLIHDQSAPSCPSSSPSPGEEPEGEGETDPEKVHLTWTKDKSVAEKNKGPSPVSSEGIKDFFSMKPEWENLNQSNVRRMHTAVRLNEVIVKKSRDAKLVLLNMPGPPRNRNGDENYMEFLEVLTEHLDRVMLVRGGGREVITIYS
Pf gametocyte – kills late stage P. falciparum gametocytes | P. falciparum stage V gametocytes, ATP luminescence, 24 h | inhibition, % at 10.9 µM | actives 0.065% (n = 150,000) | AID 743093;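 active = inhibition above the mean plus 3 SD of compounds within the control limits, set per campaign, cut at about 38% in these data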;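 also: 0% = DMSO wells and 100% = medium only without gametocytes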
* hit, by the source's call.

For O=C(NN=C(Cc1ccccc1)Cc1ccccc1)c1ccc(F)cc1 the results were WT yeast gro inh 3.5, MT stabilize HCS 3.5, bCat nuc transl 1.6, KCC2 mod 7.69* and Pf gametocyte 14.2.
CC(C)(C)OC(=O)CNC(=O)c1[nH]cnc1C(=O)NC(c1ccccc1)c1ccccc1 was read as Pf gametocyte 4.8.
For CC1CCCN(c2nc(N(C)c3ccccc3)nc(N)c2[N+](=O)[O-])C1 (stereo unspecified) the results were bCat nuc transl 0.0, KCC2 mod -1.99 and Pf gametocyte 5.1.
CNC(=S)N1N=C(c2ccc(C)cc2)CC1c1cc(OC)ccc1OC (stereo unspecified) was read as WT yeast gro inh 48.0, MT stabilize HCS 12.2*, bCat nuc transl 1.4 and KCC2 mod -0.0666.
Screening CC1=C(C(=O)OCc2ccc3c(c2)OCO3)C(c2cccc([N+](=O)[O-])c2)NC(=O)N1 (stereo unspecified) returned WT yeast gro inh 11.7, MT stabilize HCS 2.0, bCat nuc transl 1.8, KCC2 mod 0.139 and Pf gametocyte 13.4.
Screening CCCCOc1ccc(-c2nc(/C=N/c3nccs3)c(O)o2)cc1 returned WT yeast gro inh -1.3, MT stabilize HCS 2.7, bCat nuc transl -1.8, KCC2 mod 2.21 and Pf gametocyte -7.8.
For Cn1cccc1/C=N/n1c(-c2ccc(C(C)(C)C)cc2)n[nH]c1=S the results were WT yeast gro inh -2.0, MT stabilize HCS 2.3, bCat nuc transl 2.1, KCC2 mod 12.7* and Pf gametocyte -4.0.
COc1ccc2[nH]c3c(N4CCN(Cc5ccc6c(c5)OCO6)CC4)ncnc3c2c1 was read as WT yeast gro inh -7.5, MT stabilize HCS 20.6*, bCat nuc transl 4.1 and KCC2 mod -1.25.
COc1ccc(C(=O)CC(=O)c2ccccc2)cc1 was read as Pf gametocyte 5.4.
O=C(NN=c1c(=O)c2ccccc2c1=O)c1ccccc1 was read as WT yeast gro inh 9.1, MT stabilize HCS 2.6, bCat nuc transl -0.8, KCC2 mod 8.65* and Pf gametocyte 8.3.
For COc1ccc(NC(=S)NNC(=O)c2ccccc2OC(F)F)cc1 the results were WT yeast gro inh 14.7, MT stabilize HCS 36.0*, bCat nuc transl 15.5 and KCC2 mod 0.0405.
Screening COc1ccc(OC)c(N2CC(O)=C(c3nc4ccccc4s3)C2=N)c1 returned WT yeast gro inh -1.1, MT stabilize HCS 5.5, bCat nuc transl -1.0 and KCC2 mod -0.447.
O=C(COC(=O)c1ccccn1)Nc1ncc(C(F)(F)F)cc1Cl was read as WT yeast gro inh -3.2, MT stabilize HCS 3.3, bCat nuc transl -0.9 and KCC2 mod -0.276.
Screening COc1cccc(OCc2nc3ncc(Br)cc3[nH]2)c1 returned WT yeast gro inh 0.2, MT stabilize HCS 35.6*, bCat nuc transl 0.7 and KCC2 mod 1.1.
Cc1csc(=Nc2cccnc2)n1CC1CCCCC1 was read as WT yeast gro inh 73.2*, MT stabilize HCS 2.2, KCC2 mod 0.24 and Pf gametocyte -10.8.
Cc1cc(/C=C\c2ccccc2)nc2ccccc12 was read as WT yeast gro inh 70.6*, MT stabilize HCS 1.3, bCat nuc transl -3.3, KCC2 mod 1.37 and Pf gametocyte -6.6.
Screening O=C(O)COc1ccccc1/C=N/NC(=O)c1cc(-c2ccc(Cl)cc2)nc2ccccc12 returned bCat nuc transl 0.6, KCC2 mod -0.911 and Pf gametocyte 16.2.
For CCOC(=O)c1sc(NC(=O)Nc2cccc(Cl)c2)cc1C the results were WT yeast gro inh 67.2*, MT stabilize HCS 4.5, bCat nuc transl 1.4, KCC2 mod 0.225 and Pf gametocyte -3.6.
Cc1cccc(Oc2sc(C(=O)c3ccccc3)c(N)c2C#N)c1 was read as WT yeast gro inh 7.9, MT stabilize HCS 3.2, KCC2 mod -0.167 and Pf gametocyte -14.1.
For CCOC(=O)C1CCCN(c2c(C(=O)c3ccccc3)cnc3ccccc23)C1 (stereo unspecified) the results were WT yeast gro inh 58.8*, MT stabilize HCS 3.0, bCat nuc transl -0.7, KCC2 mod -2.4 and Pf gametocyte 6.2.
CC(C)N=c1scc(-c2cccs2)n1/N=C/c1ccc(O)c(O)c1O was read as WT yeast gro inh 81.8*, MT stabilize HCS 3.7, bCat nuc transl 1.3, KCC2 mod -0.107 and Pf gametocyte -10.5.
For Cc1ccc(/C=N/NC(=O)c2n[nH]c3c2CCCC3)cc1 the results were bCat nuc transl 57.9*, KCC2 mod 0.416 and Pf gametocyte 2.6.
CCOc1ccc(S(=O)(=O)N(C)c2ccc(OCC(=O)NCCc3ccc(OC)cc3)cc2)cc1 was read as bCat nuc transl 0.2, KCC2 mod 0.319 and Pf gametocyte 2.4.
For CCNc1nc(NC(C)(C)C)nc(Oc2ccc(=O)n(-c3ccccc3)n2)n1 the results were WT yeast gro inh 3.1, MT stabilize HCS 1.5, bCat nuc transl 0.1 and KCC2 mod -0.983.
Screening Cc1cc2nc(C)c(Cc3ccccc3)c(=O)n2[nH]1 returned WT yeast gro inh -15.5, MT stabilize HCS 3.9, bCat nuc transl -2.1 and Pf gametocyte -10.7.
`Cc1ccc(S(=O)(=O)N2CCCC2C(=O)NCc2ccc3c(c2)OCO3)cc1` (stereo unspecified) gave WT yeast gro inh -5.2, MT stabilize HCS 3.5, bCat nuc transl -0.9 and KCC2 mod -1.11.
For CS/C(=N\S(=O)(=O)c1cccs1)Nc1cccc(Cl)c1C the results were WT yeast gro inh 7.9, MT stabilize HCS 3.9, bCat nuc transl 0.7 and KCC2 mod -1.74.
O=C(NC(=S)Nc1ccccc1)c1csnn1 was read as WT yeast gro inh 10.5, MT stabilize HCS 2.7, bCat nuc transl -0.6 and KCC2 mod 43.4*.
`Cc1ccc(-c2csc(-c3c[nH]c4ccccc34)n2)c(C)c1` gave WT yeast gro inh 17.4, MT stabilize HCS 37.1* and bCat nuc transl 1.9.
Screening CCCN(CCC)c1nc2ccccc2nc1C(C#N)C(=O)OC(C)COC (stereo unspecified) returned WT yeast gro inh 68.1*, MT stabilize HCS 3.1, KCC2 mod -0.912 and Pf gametocyte 1.4.
Screening CC(=O)c1ccc2c(c1)C1C=CCC1C(c1cc3c(cc1Br)OCO3)N2 (stereo unspecified) returned Pf gametocyte -34.3.
CSc1ccccc1NC(=O)Nc1cccc(Cl)c1C was read as WT yeast gro inh 10.2, MT stabilize HCS 2.3, bCat nuc transl 0.1, KCC2 mod -0.0883 and Pf gametocyte 11.1.
`O=C1CC(c2ccco2)Cc2nc(N3CCc4ccccc4C3)ncc21` (stereo unspecified) gave WT yeast gro inh 11.6, MT stabilize HCS 1.5 and bCat nuc transl -5.5.
For N#Cc1nc(-c2ccco2)oc1NCc1ccc(F)cc1 the results were WT yeast gro inh 61.7*, MT stabilize HCS 5.6 and bCat nuc transl -1.6.
